Source: ChEMBL document CHEMBL1124192, “Cyclopentenylcytosine. A carbocyclic nucleoside with antitumor and antiviral properties” (J Med Chem, 1988)
Values after ≈ are worked out from the molar mass of the structure shown. Values joined by “and” are separate entries in the source; they are usually repeats but may differ in a detail not shown here. Equal entries are not always repeated.

Key:
[1] = system: Vesicular stomatitis virus; assay: Inhibitory dose of compound required to inhibit cytopathogenic effects of vesicular stomatitis RNA virus with indiana strain in L929 cells; assay type: functional
[2] = system: Vesicular stomatitis virus; assay: Tested for inhibition of virus-induced cytopathogenic effect and cytotoxicity of compound against vesicular stomatitis RNA virus with indiana strain in L929 cell; assay type: functional
[3] = Ratio of minimum drug concentration to ID50 of the compound (Indiana strain); assay type: ADME
Human alphaherpesvirus 2 [4] = assay: Degree of inhibition of virus-induced cytopathogenic effect and the degree of cytotoxicity produced by compound against herpes simplex type-2 MS virus; assay type: functional
Summary of the method: (§1)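 Southern Research CPE inhibition test in Vero host cells. Confluent monolayers in 96-well plates received drug (minimum seven concentrations, cytotoxic to noncytotoxic) plus virus at 32 CCID50 per 0.1 mL, in triplicate, with cell, virus and drug-cytotoxicity controls. Incubated at 37 °C, 2% CO2. CPE scored microscopically at 3–4 days. VR = 0.1 × sum of CE-grade differences from virus control, halved for partially cytotoxic wells.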

Human alphaherpesvirus 1 [5] = assay: Dose of compound required to inhibit the herpes simplex type-1 virusE-377(TK+ ) induced cytopathogenic effects; assay type: functional; settings: read-out: ID50 (the source's name); summary of the method: as §1
Human alphaherpesvirus 2 [6] = assay: Dose of compound required to inhibit the herpes simplex type-2 MS virus induced cytopathogenic effects; assay type: functional; settings: read-out: ID50 (the source's name); summary of the method: as §1
Human alphaherpesvirus 1 [7] = assay: Degree of inhibition of virus-induced cytopathogenic effect and the degree of cytotoxicity produced by compound against herpes simplex type-1 virus E-377(TK+ ); assay type: functional; summary of the method: as §1
[8] = system: unidentified influenza virus; assay: Tested for inhibition of virus-induced cytopathogenic effect and cytotoxicity of compound against influenza virus with A2/Aichi/2/68 strain in MDCK cell; assay type: functional
[9] = Ratio of minimum drug concentration to ID50 of the compound(Adems strain); assay type: ADME
[10] = system: Japanese encephalitis virus; assay: Inhibitory dose of compound required to inhibit cytopathogenic effects of Japanese encephalitis virus with […] strain in vero cells; assay type: functional; settings: read-out: ID50 (the source's name)
[11] = system: Japanese encephalitis virus; assay: Tested for inhibition of virus-induced cytopathogenic effect and cytotoxicity of compound against Japanese encephalitis virus with […] strain in vero cell; assay type: functional
Punta Toro virus [12] = assay: Tested for inhibition of virus-induced cytopathogenic effect and cytotoxicity of compound against Punta toro virus with adames strain in vero cell; assay type: functional
[13] = system: unidentified influenza virus; assay: Inhibitory dose of compound required to inhibit cytopathogenic effects of influenza virus with A2/Aichi/2/68 strain in MDCK cells; assay type: functional; settings: read-out: ID50 (the source's name)
Punta Toro virus [14] = assay: Inhibitory dose of compound required to inhibit cytopathogenic effects of Punta toro virus with adames strain in vero cells; assay type: functional; settings: read-out: ID50 (the source's name)
Yellow fever virus [15] = assay: Tested for inhibition of virus-induced cytopathogenic effect and cytotoxicity of compound against yellow fever (virus) with Asibi strain in vero cell; assay type: functional
Yellow fever virus [16] = assay: Inhibitory dose of compound required to inhibit cytopathogenic effects yellow fever (virus) with Asibi strain in vero cell; assay type: functional; settings: read-out: ID50 (the source's name)
Human alphaherpesvirus 1 [17] = assay: Dose of compound required to inhibit the herpes simplex type-1 virus HF(TK- )induced cytopathogenic effects; assay type: functional; summary of the method: as §1
Human alphaherpesvirus 1 [18] = assay: Degree of inhibition of virus-induced cytopathogenic effect and the degree of cytotoxicity produced by compound against herpes simplex type-1 virus HF(TK- ); assay type: functional; summary of the method: as §1

## Nc1nccc2c1ncn2[C@@H]1C[C@H](CO)[C@@H](O)[C@H]1O [3-DEAZAARISTEROMYCIN A]
[1]
  ID50: 4.3 µg/mL and 2 µg/mL
[2]
  Virus rating: 2.1 and 3
[3]
  Therapeutic index: 1.6
[3]; read-out: Therapeutic index
  selectivity ratio: 2.3

## Nc1nc2c(ncn2COCCO)c(=O)[nH]1 [ACYCLOVIR]
Human alphaherpesvirus 2 [4]
  Virus rating: 4.5
Human alphaherpesvirus 1 [5]
  IC50: 0.7 µg/mL (≈ 3.11 µM)
Human alphaherpesvirus 2 [6]
  IC50: 5.3 µg/mL (≈ 23.5 µM)
Human alphaherpesvirus 1 [7]
  Virus rating: 6.7

## NC(=O)c1ncn([C@@H]2O[C@H](CO)[C@@H](O)[C@H]2O)n1 [RIBAVIRIN]
[8]
  Virus rating: 3.6
[9]; read-out: Therapeutic index
  selectivity ratio: 5
[10]
  IC50: 3 µg/mL (≈ 12.3 µM)
[11]
  Virus rating: 2.4
Punta Toro virus [12]
  Virus rating: 1.8
[13]
  IC50: 18.7 µg/mL (≈ 76.6 µM)
Punta Toro virus [14]
  IC50: 20.1 µg/mL (≈ 82.3 µM)

## c1c[se]cn1 [SELENAZOLE]
Yellow fever virus [15]
  Virus rating: 2.4
[9]; read-out: Therapeutic ratio
  selectivity ratio: 1.8
Yellow fever virus [16]
  IC50: 0.6 µg/mL (≈ 4.54 µM)

## Nc1ncnc2c1ncn2[C@@H]1O[C@H](CO)[C@@H](O)[C@@H]1O [VIDARABINE]
Human alphaherpesvirus 1 [17]
  ID50: 1.9 µg/mL (≈ 7.11 µM)
Human alphaherpesvirus 1 [17]; Human alphaherpesvirus 1, read-out: ID50 (the source's name)
  IC50: 2.1 µg/mL (≈ 7.86 µM)
Human alphaherpesvirus 2 [4]
  Virus rating: 1.3
Human alphaherpesvirus 1 [5]
  IC50: 13.6 µg/mL (≈ 50.9 µM)
Human alphaherpesvirus 1 [18]
  Virus rating: 3.3 and 2.9
Human alphaherpesvirus 2 [6]
  IC50: 49.9 µg/mL (≈ 187 µM)
Human alphaherpesvirus 1 [7]
  Virus rating: 1.8
